ChEMBL document CHEMBL1151889, “4,4-Dimethyl-1,2,3,4-tetrahydroquinoline-based PPARalpha/gamma agonists. Part. II: Synthesis and pharmacological evaluation of oxime and acidic head group structural variations” (Bioorg Med Chem Lett, 2009)

Key:
[1] = target: T1, Peroxisome proliferator-activated receptor gamma (Homo sapiens, UniProt P37231); experiment: Displacement of [3H]rosiglitazone from human PPARgamma receptor
T1 sequence (P37231 whole entry): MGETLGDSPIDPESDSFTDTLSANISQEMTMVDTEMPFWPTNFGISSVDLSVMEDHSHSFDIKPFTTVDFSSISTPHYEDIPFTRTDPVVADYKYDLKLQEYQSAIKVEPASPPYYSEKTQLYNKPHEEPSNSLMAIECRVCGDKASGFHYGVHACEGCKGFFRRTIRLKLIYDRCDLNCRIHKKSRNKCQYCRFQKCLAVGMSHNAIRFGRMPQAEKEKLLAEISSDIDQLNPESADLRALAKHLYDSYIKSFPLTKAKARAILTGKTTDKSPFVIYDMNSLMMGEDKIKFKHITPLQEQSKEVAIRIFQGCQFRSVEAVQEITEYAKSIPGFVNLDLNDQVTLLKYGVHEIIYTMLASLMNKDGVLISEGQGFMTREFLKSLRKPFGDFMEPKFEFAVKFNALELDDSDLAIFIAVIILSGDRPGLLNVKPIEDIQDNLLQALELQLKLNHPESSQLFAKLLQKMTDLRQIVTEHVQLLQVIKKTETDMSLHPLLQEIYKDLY

Liver microsomes [2] = experiment: Metabolic stability in rat hepatocyte microsomes; assay type: ADME, Microsome
Liver microsomes [3] = experiment: Metabolic stability in human hepatocyte microsomes; assay type: ADME, Microsome
Caco-2 = experiment: Absorption in human Caco-2 cells; assay type: ADME, cell-based; set-up: concentration or dose not given beside the values
[4] = target: T2, Peroxisome proliferator-activated receptor alpha (Homo sapiens, UniProt Q07869); experiment: Agonist activity at human PPARalpha by Gal4 transactivation assay; assay type: functional
T2 sequence (Q07869 whole entry): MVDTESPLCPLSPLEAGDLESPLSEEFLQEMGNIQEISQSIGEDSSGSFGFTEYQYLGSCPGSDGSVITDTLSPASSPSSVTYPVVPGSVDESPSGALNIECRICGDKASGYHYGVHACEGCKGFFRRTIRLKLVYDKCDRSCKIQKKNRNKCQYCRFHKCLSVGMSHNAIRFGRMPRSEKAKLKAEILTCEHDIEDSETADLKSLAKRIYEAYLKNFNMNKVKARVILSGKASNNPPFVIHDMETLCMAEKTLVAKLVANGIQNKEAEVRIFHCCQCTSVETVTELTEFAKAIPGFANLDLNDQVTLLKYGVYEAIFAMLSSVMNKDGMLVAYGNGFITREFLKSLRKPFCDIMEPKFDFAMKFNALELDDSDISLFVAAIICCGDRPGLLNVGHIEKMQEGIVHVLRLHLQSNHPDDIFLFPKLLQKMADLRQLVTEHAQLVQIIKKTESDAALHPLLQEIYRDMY

[5] = target: T1, Peroxisome proliferator-activated receptor gamma; experiment: Agonist activity at human PPARgamma by Gal4 transactivation assay; assay type: functional
[6] = target: T3, Peroxisome proliferator-activated receptor alpha (Homo sapiens) (UniProt Q07869); experiment: Agonist activity at human PPARalpha at transactivation EC50 by Gal4 transactivation assay relative to at 10 uM WY-14643
T3 sequence (whole entry): T2 sequence (Q07869 whole entry)

Mus musculus [7] = experiment: Lipid lowering effect in po dosed C57BL/6J ob/ob mouse assessed as triglyceride level relative to untreated control; assay type: functional
In short: (§1)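 Male C57BL/6J ob/ob mice (n = 8–12 per dose) were gavaged with 3 mg/kg daily for four days in 1% hydroxyethyl cellulose (2.5 ml/kg). On day five, heparinized retro-orbital plasma was collected under CO₂ anaesthesia. Plasma level was expressed as percent change from the mean of vehicle-treated mice. Groups were compared by ANOVA and one-tailed Dunnett's test.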

Mus musculus [8] = experiment: Glucose lowering effect in po dosed C57BL/6J ob/ob mouse assessed as insulin level relative to untreated control; assay type: functional; in short: as §1
Mus musculus [9] = experiment: Effect on bodyweight in po dosed C57BL/6J ob/ob mouse assessed as body weight gain relative to untreated control; assay type: functional
In short: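 Male C57BL/6J ob/ob mice (n = 8–12 per dose) were randomized on glycemia and gavaged with 3 mg/kg daily for four days, between 3 and 5 pm, as a suspension in 1% hydroxyethyl cellulose (2.5 ml/kg). Body weight gain was each mouse's end-of-study minus starting weight. Groups were compared with control by ANOVA and one-tailed Dunnett's test.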

| Structure (SMILES) | Ki [1] [nM] | Stability (Liver microsomes [2]) [%] | Stability (Liver microsomes [3]) [%] | Activity (Caco-2) [%] | EC50 ([4]; read-out: EC50) [nM] | EC50 ([5]; read-out: EC50) [nM] | Activity [6] [%] | EC50 [4] | EC50 [5] | Activity (Mus musculus [7]) [%] | Activity (Mus musculus [8]) [%] | Activity (Mus musculus [9]) [%] |
| --- | --- | --- | --- | --- | --- | --- | --- | --- | --- | --- | --- | --- |
| CN(CCOc1ccc(CC2SC(=O)NC2=O)cc1)c1ccccn1 (stereo unspecified) [ROSIGLITAZONE] | – | 45 | 21 | 100 | – | – | – | – | – | -56 | -55 | 0.56 |
| CCO[C@@H](Cc1ccc(OCCc2ccc(OS(C)(=O)=O)cc2)cc1)C(=O)O [TESAGLITAZAR] | – | 97 | 100 | 78 | – | – | – | – | – | -60 | -94 | 1.9 |
| CO/N=C(\c1ccccc1)c1ccc2c(c1)C(C)(C)CCN2CCOc1ccc(C[C@H](Nc2ccccc2C(=O)c2ccccc2)C(=O)O)cc1 | 54 | – | – | 22 | 10000 | 14 | 11 | – | – | – | – | – |
| CCO[C@@H](Cc1ccc(OCCN2CCC(C)(C)c3cc(/C(=N/OCc4ccccc4)c4ccccc4)ccc32)cc1)C(=O)O | 18.4 | 35 | 59 | 90 | 34 | 7 | 137 | – | – | -27 | 51 | 0.23 |

The next lines start with results.

| Ki [1] [nM] | Stability (Liver microsomes [2]) [%] | Stability (Liver microsomes [3]) [%] | Activity (Caco-2) [%] | EC50 ([4]; read-out: EC50) [nM] | EC50 ([5]; read-out: EC50) [nM] | Activity [6] [%] | EC50 [4] | EC50 [5] | Structure (SMILES) | Activity (Mus musculus [7]) [%] | Activity (Mus musculus [8]) [%] | Activity (Mus musculus [9]) [%] |
| --- | --- | --- | --- | --- | --- | --- | --- | --- | --- | --- | --- | --- |
| 54.2 | 20 | 47 | 95 | 73 | 13 | 152 | – | – | C=CCO/N=C(\c1ccccc1)c1ccc2c(c1)C(C)(C)CCN2CCOc1ccc(C[C@H](OCC)C(=O)O)cc1 | – | – | – |
| > 10000 | – | – | – | – | 10000 | – | Not Active | – | CCOC(=O)N(CC(=O)O)Cc1ccc(OCCN2CCC(C)(C)c3cc(/C(=N/OC)c4ccccc4)ccc32)cc1 | – | – | – |
| 33 | 18 | 27 | 100 | 1000 | 125 | 50 | – | – | CO/N=C(\c1ccccc1)c1ccc2c(c1)C(C)(C)CCN2CCOc1ccc(C[C@H](OCC(F)(F)F)C(=O)O)cc1 | 9 | -17 | 304 |
| 254 | 32 | 84 | 93 | 9 | 7.52 | 145 | – | – | CCO[C@@H](Cc1ccc(OCCN2CCC(C)(C)c3cc(/C(=N/OCC4CC4)c4ccccc4)ccc32)cc1)C(=O)O | -2 | -2 | 107 |
| – | 0 | 0 | 100 | – | – | – | – | – | CCO[C@@H](Cc1ccc(OCCN2CCC(C)(C)c3cc(/C(=N/OC)c4ccccc4)ccc32)cc1)C(=O)O | -5 | -20 | -33 |
| > 10000 | – | – | – | – | – | – | Not Active | Not Active | CO/N=C(\c1ccccc1)c1ccc2c(c1)C(C)(C)CCN2CCOc1ccc(C[C@H](OC(C)=O)C(=O)O)cc1 | – | – | – |
